Active and inactive are the calls of the source. The rule behind the calls is not given here.
Columns and labels:
[1] = test system: HCT-116; assay: Antiproliferative activity against human HCT116 cells assessed as reduction in cell viability incubated for 72 hrs by CCK8 assay; format: functional, cell-based; conditions: HCT-116, 72 h
[2] = test system: A549; assay: Antiproliferative activity against human A549 cells assessed as reduction in cell viability incubated for 72 hrs by CCK8 assay; format: functional, cell-based; conditions: A549, 72 h
[3] = Antiproliferative activity against human MV-3 cells assessed as reduction in cell viability incubated for 72 hrs by CCK8 assay; format: functional, cell-based; conditions: MV-3, 72 h
[4] = test system: BEL-7404 tumor cell line; assay: Antiproliferative activity against human Bel7404 cells assessed as reduction in cell viability incubated for 72 hrs by CCK8 assay; format: functional, cell-based; conditions: BEL-7404, 72 h
[5] = test system: SK-HEP1; assay: Antiproliferative activity against human SKHEP1 cells assessed as reduction in cell viability incubated for 72 hrs by CCK8 assay; format: functional, cell-based; conditions: SK-HEP1, 72 h
[6] = test system: NCI-H446; assay: Antiproliferative activity against human NCI-H446 cells assessed as reduction in cell viability incubated for 72 hrs by CCK8 assay; format: functional, cell-based; conditions: NCI-H446, 72 h
[7] = biological target: Tubulin (Sus scrofa) (UniProt P02554+P02550); assay: (§1) Inhibition of porcine brain tubulin polymerization measured at 1 min interval over 20 mins by absorbance based assay
[8] = biological target: Tubulin (Sus scrofa, UniProt P02554+P02550); assay: as §1
[9] = biological target: Tubulin (Homo sapiens) (UniProt P68371+Q9H4B7+P0DPH7+P68366+Q13509+Q71U36+P04350+Q3ZCM7+P07437+P68363+Q9BQE3+Q6PEY2+Q13885+Q9BVA1+Q9BUF5); assay: Inhibition of tubulin polymerization in human HCT116 cells assessed as disruption of microtubule by measuring clustered microtubule arrangement in cytosol around the nucleus at 0.4 to 10 uM incubated for 12 hrs by immunofluorescence based analysis; format: cell-based
In short: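 HCT116 cells were exposed to several concentrations for 12 h, with paclitaxel as the control. Nuclei were stained with DAPI and microtubules with mouse anti-α-tubulin. Microtubule organization was imaged by laser confocal microscopy.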

[10] = test system: HCT-116; assay: Induction of apoptosis in human HCT116 cells at 0.04 uM incubated for 24 hrs by annexin V-FITC and propidium iodide staining based flow cytometry (reference value: 0.86 %); format: functional
[11] = test system: HCT-116; assay: Induction of apoptosis in human HCT116 cells at 0.20 uM incubated for 24 hrs by annexin V-FITC and propidium iodide staining based flow cytometry (reference value: 0.86 %); format: functional
[12] = test system: HCT-116; assay: Induction of apoptosis in human HCT116 cells at 1 uM incubated for 24 hrs by annexin V-FITC and propidium iodide staining based flow cytometry (reference value: 0.86 %); format: functional
[13] = test system: HCT-116; assay: Cell cycle arrest in human HCT116 cells assessed as accumulation in G2 phase at 12 nM incubated for 24 hrs by propidium iodide staining based flow cytometry (reference value: 12.52 %); format: functional
[14] = test system: HCT-116; assay: Cell cycle arrest in human HCT116 cells assessed as accumulation in S phase at 36 nM incubated for 24 hrs by propidium iodide staining based flow cytometry (reference value: 42.31 %); format: functional
[15] = test system: HCT-116; assay: Cell cycle arrest in human HCT116 cells assessed as accumulation in G2 phase at 36 nM incubated for 24 hrs by propidium iodide staining based flow cytometry (reference value: 12.52 %); format: functional
[16] = biological target: Histone-lysine N-methyltransferase EHMT2 (Homo sapiens) (UniProt Q96KQ7); assay: Inhibition of N-terminal GST-tagged recombinant human G9a (785 to 1210 residues) expressed in Escherichia coli cells using biotinylated histone H3 peptide as substrate at 5 uM incubated for 90 mins in presence of 1 uM SAM by AlphaScreen assay relative to control
[17] = biological target: NAD-dependent protein deacetylase sirtuin-1 (Homo sapiens) (UniProt Q96EB6); assay: Inhibition of N-terminal His tagged recombinant human SIRT1 (193 to end residues) expressed in baculovirus infected Sf9 cells using HDAC substrate 1 as substrate at 5 uM incubated for 30 mins by fluorescence based analysis relative to control
[18] = biological target: Poly [ADP-ribose] polymerase tankyrase-1 (Homo sapiens) (UniProt O95271); assay: Inhibition of TNKS1 (unknown origin) using biotin-NAD+, NAD+ and sIDNA as substrate at 5 uM incubated for 1 hr by ELISA relative to control
[19] = biological target: Poly [ADP-ribose] polymerase 2 (Homo sapiens) (UniProt Q9UGN5); assay: Inhibition of PARP2 (unknown origin) using biotin-NAD+, NAD+ and sIDNA as substrate at 5 uM incubated for 1 hr by ELISA relative to control
[20] = biological target: Protein mono-ADP-ribosyltransferase PARP12 (Homo sapiens) (UniProt Q9H0J9); assay: Inhibition of PARP12 (unknown origin) using biotin-NAD+, NAD+ and sIDNA as substrate at 5 uM incubated for 1 hr by ELISA relative to control
[21] = biological target: DNMT3A2/3L complex (Homo sapiens) (UniProt Q9Y6K1+Q9UJW3); assay: Inhibition of DNMT3a/3L (unknown origin) using poly(dIdC) as substrate at 5 uM incubated for 3 hrs in presence of 20 uM SAM by fluorescence analysis; format: protein-complex assay
[22] = biological target: Protein arginine N-methyltransferase 1 (Homo sapiens) (UniProt Q99873); assay: Inhibition of PRMT1 (unknown origin) using plate-coated histone as substrate at 5 uM incubated for 90 mins in presence of 0.5 uM SAM by AlphaScreen assay relative to control
[23] = biological target: Histone-lysine N-methyltransferase EZH2 (Homo sapiens) (UniProt Q15910); assay: Inhibition of EZH2 (unknown origin) using plate-coated histone as substrate at 5 uM incubated for 90 mins in presence of 5 uM SAM by AlphaScreen assay relative to control
[24] = biological target: 72 kDa type IV collagenase (Homo sapiens) (UniProt P08253); assay: Inhibition of MMP2 (unknown origin) using Mca-PLGLDpaAR as substrate at 5 uM preincubated with enzyme for 2 hrs followed by incubation with substrate for 15 mins by fluorescence based analysis relative to control
[25] = biological target: Histone deacetylase 3/Nuclear receptor corepressor 2 (HDAC3/NCoR2) (Homo sapiens) (UniProt O15379+Q9Y618); assay: Inhibition of C-terminal His-tagged recombinant human HDAC3 (1 to 428 residues)/N-terminal GST-tagged recombinat human NCoR2 (395 to 489 residues) co-expressed in baculovirus infected Sf9 cells using histone peptide 3 as substrate at 5 uM incubated for 30 mins by fluorescence analysis
[26] = biological target: Epidermal growth factor receptor (Homo sapiens) (UniProt P00533); assay: Inhibition of EGFR (unknown origin) using poly (Glu, Tyr) as substrate at 5 uM incubated for 40 mins in presence of 10 uM ATP by kiase-Glo luminescence assay relative to control
[27] = biological target: Lysine-specific demethylase 4A (Homo sapiens) (UniProt O75164); assay: Inhibition of JMJD2A (unknown origin) using biotinylated histone H3 peptide as substrate at 5 uM incubated for 60 mins by AlphaScreen assay relative to control
[28] = species: Homo sapiens; assay: Inhibition of PDE4D7 (unknown origin) using FAM-cAMP as substrate at 5 uM incubated for 1 hr by fluorescence polarization assay relative to control

Poly [ADP-ribose] polymerase tankyrase-1 (Homo sapiens), sequence (O95271 whole entry): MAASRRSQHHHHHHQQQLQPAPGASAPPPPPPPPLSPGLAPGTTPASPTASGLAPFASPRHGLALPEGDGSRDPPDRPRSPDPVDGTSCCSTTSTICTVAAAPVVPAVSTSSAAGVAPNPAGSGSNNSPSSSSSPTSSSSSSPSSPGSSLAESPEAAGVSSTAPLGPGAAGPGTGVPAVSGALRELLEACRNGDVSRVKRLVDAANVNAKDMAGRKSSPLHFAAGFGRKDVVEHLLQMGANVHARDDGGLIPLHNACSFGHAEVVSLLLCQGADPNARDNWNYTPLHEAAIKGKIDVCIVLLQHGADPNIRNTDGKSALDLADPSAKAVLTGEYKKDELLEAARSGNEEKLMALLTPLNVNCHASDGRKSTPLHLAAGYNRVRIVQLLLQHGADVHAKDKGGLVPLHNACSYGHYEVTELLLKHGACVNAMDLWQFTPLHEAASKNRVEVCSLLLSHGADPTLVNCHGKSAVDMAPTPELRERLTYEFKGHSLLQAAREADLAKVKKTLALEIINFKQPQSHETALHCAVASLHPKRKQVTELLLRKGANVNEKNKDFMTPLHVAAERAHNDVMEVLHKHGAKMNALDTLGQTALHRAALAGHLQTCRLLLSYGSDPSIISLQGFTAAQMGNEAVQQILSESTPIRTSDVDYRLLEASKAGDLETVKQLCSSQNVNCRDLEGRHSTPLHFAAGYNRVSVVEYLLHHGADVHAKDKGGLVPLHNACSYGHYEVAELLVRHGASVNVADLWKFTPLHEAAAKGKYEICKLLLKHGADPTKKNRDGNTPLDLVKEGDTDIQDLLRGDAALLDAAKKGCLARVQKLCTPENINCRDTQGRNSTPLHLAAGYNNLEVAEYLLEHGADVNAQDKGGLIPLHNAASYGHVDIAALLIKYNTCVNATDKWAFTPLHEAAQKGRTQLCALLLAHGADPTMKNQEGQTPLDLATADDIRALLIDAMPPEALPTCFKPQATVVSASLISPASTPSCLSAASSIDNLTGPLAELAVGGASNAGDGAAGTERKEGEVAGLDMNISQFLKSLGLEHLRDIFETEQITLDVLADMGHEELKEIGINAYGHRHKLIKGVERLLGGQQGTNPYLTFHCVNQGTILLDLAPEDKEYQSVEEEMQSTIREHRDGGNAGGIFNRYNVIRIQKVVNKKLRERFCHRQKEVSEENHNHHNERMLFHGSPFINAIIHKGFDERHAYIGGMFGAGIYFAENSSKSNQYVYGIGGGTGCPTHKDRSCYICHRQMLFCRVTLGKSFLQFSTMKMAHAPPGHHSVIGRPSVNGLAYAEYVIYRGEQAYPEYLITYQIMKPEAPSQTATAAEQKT
Epidermal growth factor receptor (Homo sapiens), sequence (P00533 whole entry): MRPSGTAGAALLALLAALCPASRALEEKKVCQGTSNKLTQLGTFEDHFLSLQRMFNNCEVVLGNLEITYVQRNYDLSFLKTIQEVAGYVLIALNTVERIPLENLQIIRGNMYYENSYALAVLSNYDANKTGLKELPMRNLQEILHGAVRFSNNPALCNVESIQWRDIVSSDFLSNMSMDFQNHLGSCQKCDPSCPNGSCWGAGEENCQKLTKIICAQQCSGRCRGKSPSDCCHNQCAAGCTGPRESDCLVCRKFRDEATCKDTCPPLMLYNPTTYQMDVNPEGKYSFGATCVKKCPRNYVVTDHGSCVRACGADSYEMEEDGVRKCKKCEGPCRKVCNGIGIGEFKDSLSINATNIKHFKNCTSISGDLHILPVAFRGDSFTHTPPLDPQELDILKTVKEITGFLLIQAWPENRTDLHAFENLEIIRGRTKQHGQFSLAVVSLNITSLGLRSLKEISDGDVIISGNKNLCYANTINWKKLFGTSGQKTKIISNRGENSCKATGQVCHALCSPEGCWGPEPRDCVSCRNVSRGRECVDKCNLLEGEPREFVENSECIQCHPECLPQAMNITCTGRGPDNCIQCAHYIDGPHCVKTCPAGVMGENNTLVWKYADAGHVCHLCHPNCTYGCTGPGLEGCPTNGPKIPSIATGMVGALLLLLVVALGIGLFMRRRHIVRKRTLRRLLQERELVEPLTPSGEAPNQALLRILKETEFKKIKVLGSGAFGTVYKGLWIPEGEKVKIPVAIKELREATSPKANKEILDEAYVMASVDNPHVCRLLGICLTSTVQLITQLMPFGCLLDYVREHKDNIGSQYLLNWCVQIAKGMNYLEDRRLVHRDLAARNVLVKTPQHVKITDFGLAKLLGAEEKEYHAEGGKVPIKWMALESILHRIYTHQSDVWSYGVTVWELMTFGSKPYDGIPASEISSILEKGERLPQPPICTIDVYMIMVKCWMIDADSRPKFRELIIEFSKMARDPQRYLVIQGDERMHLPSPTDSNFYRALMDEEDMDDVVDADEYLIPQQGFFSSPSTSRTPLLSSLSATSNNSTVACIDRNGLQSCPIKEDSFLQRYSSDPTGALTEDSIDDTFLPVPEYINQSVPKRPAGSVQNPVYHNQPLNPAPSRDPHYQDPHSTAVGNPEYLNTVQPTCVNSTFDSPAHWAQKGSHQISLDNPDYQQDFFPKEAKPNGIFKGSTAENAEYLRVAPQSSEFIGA
Histone-lysine N-methyltransferase EZH2 (Homo sapiens), sequence (Q15910 whole entry, looked up): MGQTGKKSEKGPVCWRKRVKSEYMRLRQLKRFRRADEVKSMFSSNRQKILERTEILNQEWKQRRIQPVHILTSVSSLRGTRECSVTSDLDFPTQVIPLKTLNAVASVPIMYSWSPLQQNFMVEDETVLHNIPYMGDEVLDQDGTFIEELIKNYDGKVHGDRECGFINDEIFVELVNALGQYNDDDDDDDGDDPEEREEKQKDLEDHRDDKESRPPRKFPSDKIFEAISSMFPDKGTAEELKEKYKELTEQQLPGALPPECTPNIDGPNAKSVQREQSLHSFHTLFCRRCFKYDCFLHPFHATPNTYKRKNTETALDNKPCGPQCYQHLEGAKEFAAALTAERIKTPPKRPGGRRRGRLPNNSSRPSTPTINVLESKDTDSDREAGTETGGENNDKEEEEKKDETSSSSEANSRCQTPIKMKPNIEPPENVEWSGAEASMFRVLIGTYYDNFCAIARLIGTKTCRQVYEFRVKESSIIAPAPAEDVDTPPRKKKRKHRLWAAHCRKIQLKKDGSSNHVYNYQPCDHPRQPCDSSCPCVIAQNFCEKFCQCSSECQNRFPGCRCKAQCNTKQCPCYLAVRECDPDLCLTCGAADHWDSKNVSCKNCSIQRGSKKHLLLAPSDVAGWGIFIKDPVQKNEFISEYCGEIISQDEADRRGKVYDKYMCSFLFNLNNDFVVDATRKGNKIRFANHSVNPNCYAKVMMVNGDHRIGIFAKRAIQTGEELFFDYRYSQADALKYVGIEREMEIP
Histone-lysine N-methyltransferase EHMT2 (Homo sapiens), sequence (Q96KQ7 whole entry, the tested form may be a part): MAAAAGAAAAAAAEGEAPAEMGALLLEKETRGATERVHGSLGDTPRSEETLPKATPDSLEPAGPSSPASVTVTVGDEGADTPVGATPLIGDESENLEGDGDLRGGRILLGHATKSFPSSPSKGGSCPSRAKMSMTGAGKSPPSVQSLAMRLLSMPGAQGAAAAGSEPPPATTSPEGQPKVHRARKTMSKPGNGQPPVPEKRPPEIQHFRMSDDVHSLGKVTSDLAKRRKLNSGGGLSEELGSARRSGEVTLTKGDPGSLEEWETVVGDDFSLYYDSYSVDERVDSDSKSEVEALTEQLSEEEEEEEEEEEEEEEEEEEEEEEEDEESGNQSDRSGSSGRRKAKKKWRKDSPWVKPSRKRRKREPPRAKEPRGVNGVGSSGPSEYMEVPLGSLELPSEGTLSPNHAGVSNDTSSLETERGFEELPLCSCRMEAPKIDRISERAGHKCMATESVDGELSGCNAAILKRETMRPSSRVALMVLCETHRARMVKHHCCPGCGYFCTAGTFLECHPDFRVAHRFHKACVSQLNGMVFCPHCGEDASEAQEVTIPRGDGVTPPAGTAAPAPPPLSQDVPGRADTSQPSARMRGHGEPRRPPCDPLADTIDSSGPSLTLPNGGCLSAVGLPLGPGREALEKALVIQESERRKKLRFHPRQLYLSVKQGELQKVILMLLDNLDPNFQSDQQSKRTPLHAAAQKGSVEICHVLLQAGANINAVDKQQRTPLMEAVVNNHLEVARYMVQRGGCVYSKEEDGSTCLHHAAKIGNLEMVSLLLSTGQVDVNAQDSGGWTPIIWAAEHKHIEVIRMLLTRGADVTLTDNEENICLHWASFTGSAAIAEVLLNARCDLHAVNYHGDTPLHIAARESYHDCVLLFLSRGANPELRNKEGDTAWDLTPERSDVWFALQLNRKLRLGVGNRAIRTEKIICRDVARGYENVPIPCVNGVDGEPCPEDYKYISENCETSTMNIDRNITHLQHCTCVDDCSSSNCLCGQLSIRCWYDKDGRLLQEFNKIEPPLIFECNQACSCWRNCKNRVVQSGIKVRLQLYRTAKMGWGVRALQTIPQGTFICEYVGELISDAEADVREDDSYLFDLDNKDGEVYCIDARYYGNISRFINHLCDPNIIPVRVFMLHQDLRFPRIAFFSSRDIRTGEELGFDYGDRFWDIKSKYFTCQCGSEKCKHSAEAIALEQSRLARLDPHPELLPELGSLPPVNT
Protein arginine N-methyltransferase 1 (Homo sapiens), sequence (Q99873 whole entry, looked up): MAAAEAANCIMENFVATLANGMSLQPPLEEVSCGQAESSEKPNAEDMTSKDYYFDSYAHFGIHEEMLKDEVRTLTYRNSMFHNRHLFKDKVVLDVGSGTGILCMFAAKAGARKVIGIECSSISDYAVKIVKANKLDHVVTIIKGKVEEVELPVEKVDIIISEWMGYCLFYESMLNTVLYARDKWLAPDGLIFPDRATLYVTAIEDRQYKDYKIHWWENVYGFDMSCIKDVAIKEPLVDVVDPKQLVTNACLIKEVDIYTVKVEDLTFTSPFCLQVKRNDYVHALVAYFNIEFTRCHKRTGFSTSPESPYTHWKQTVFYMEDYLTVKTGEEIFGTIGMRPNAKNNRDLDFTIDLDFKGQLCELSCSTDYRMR

IC50 [1]: 2 nM
IC50 [2]: 159000 nM
IC50 [4]: 100 nM
IC50 [5]: 1300 nM
IC50 [6]: > 200000 nM
inhibition [7]: Dose-dependent effect
IC50 [8]: 26300 nM
inhibition [9]: Active
inhibition [16]: < 20%
inhibition [17]: < 20%
inhibition [18]: < 20%
inhibition [19]: < 20%
inhibition [20]: < 20%
inhibition [21]: < 20%
inhibition [22]: < 20%
inhibition [23]: < 20%
inhibition [24]: < 20%
inhibition [25]: < 20%
inhibition [26]: < 20%
inhibition [27]: < 20%
inhibition [28]: < 20%
SMILES: COc1ccc2c(c1)cc1n2CCN2C(=O)c3cc(F)ccc3N(C)C12 (stereo not drawn)
IC50 [3]: 400 nM
Activity [10]: 32.52%
Activity [11]: 45.97%
Activity [12]: 52%
Activity [13]: 35.49%
Activity [14]: 14.85%
Activity [15]: 84.13%

— ChEMBL document CHEMBL4376872, “Scaffold Hopping of Natural Product Evodiamine: Discovery of a Novel Antitumor Scaffold with Excellent Potency against Colon Cancer” (J Med Chem, 2020)
